Assay results collected from several papers.
Each line is one published result; the experiments were not run side by side.
Target: NUAK family SNF1-like kinase 1 (NUAK1, Homo sapiens, UniProt O60285)
One construct used (O60285 1-661): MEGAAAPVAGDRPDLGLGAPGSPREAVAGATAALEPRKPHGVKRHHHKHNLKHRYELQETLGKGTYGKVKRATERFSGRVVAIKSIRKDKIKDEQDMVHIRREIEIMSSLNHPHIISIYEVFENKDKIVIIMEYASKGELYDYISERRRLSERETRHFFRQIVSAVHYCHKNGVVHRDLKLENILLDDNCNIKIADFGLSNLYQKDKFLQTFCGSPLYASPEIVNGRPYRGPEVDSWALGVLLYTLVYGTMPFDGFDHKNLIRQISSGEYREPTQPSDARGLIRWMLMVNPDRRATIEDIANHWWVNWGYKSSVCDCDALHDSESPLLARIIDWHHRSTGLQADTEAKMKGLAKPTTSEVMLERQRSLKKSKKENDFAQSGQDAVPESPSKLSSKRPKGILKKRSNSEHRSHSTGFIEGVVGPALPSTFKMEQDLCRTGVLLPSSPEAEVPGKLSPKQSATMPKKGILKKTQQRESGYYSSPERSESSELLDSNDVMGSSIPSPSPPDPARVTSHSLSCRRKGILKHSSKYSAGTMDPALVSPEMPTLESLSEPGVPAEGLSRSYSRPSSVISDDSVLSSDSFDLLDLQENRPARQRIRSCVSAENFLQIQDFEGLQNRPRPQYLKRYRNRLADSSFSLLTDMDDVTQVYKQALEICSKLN

SMILES | assay | conditions | measurement | result
O=C(NCCCNc1nc(Nc2cccc(CN3CCOCC3)c2)ncc1C1CC1)C1CCC1 | enzyme activity, inhibitor, radiometric | 1 µM | remaining activity | 31%
CCN(CC)CCNC(=O)c1c(C)[nH]c(/C=C2\C(=O)Nc3ccc(F)cc32)c1C | cell-free assay | 0.5 µM | remaining signal | 2.75%
O=C(NCCCNc1nc(Nc2cccc(NC(=O)N3CCCC3)c2)ncc1Br)C1CCC1 | enzyme activity, inhibitor, radiometric | 1 µM | remaining activity | 0%
FC(F)c1nc2ccccc2n1-c1nc(N2CCOCC2)nc(N2CCOCC2)n1 | enzyme activity, inhibitor | 10 µM | remaining activity | 90%
Cc1cc(NC(=O)c2cccc3cc(-c4cccc5[nH]nc(N)c45)ccc23)ccc1F | enzyme activity, inhibitor | 0.1 µM | activity vs control | 100%
CNC(=O)c1cc(Oc2ccc(NC(=O)Nc3ccc(Cl)c(C(F)(F)F)c3)cc2)ccn1 | enzyme activity, inhibitor | 0.3 µM | inhibition | -3%
O=C(Nc1ccc(Oc2ccc(F)cc2)cc1)N1CCc2ncccc2[C@H]1c1ccc(F)cc1 | cell-free assay, competition with immobilised ligand | 1 µM | remaining binding | 92%
COc1cc(/C=C/C(=O)CC(=O)/C=C/c2ccc(O)c(OC)c2)ccc1O | enzyme activity, inhibitor | 1 µM | activity vs control | 55%
CO[C@@H](C)c1c(Nc2ccc([C@H](N(C)C(=O)C3CCS(=O)(=O)CC3)C(F)(F)F)cc2)cnc2cc(Cl)nn12 | cell-free assay, competition with immobilised ligand | 1 µM | remaining binding | 98%
CN(C)C1CCN(CC#Cc2nn(C3CCCC3)c3nc(NCc4ccccc4)ncc23)C1 (stereo not drawn) | enzyme activity, inhibitor, FRET | 10 µM | inhibition | 48%
CN([C@@H]1CCc2c(CC(=O)O)c3ccccc3n2C1)S(=O)(=O)c1ccc(F)cc1 | cell-free assay, competition with immobilised ligand | 1 µM | remaining binding | 100%
Brc1cnc(Nc2cccc(CN3CCOCC3)c2)nc1NCCc1c[nH]cn1 | enzyme activity, inhibitor, radiometric | 1 µM | remaining activity | 1%
COc1ccc2c(c1)O[C@@H](c1ccc(OC)c(OC)c1)C[C@H]2NC(=O)C1(c2ccc3c(c2)OC(F)(F)O3)CC1 | cell-free assay, competition with immobilised ligand | 1 µM | remaining binding | 86%
NS(=O)(=O)c1ccc(CNc2nc(Nc3cccc(CN4CCOCC4)c3)ncc2Br)cc1 | enzyme activity, inhibitor, radiometric | 1 µM | remaining activity | 23%
CCc1ccccc1C(=O)Nc1n[nH]c2c(C)c(F)c(C3C(C#N)=C(C)N(C)C(C)=C3C#N)cc12 | cell-free assay, competition with immobilised ligand | 1 µM | remaining binding | 33%
Cc1ccc(Nc2nccc(N(C)c3ccc4c(C)n(C)nc4c3)n2)cc1S(N)(=O)=O | enzyme activity, inhibitor | 10 µM | inhibition | 76%
N#CCCc1ccc2c(c1)-c1[nH]c3ccc([N+](=O)[O-])cc3c1CC(=O)N2 | cell-free assay | 0.5 µM | remaining signal | 14.1%
Cc1nn(CC(F)(F)F)cc1Nc1ncc(Br)c(NCc2ccc(S(N)(=O)=O)cc2)n1 | enzyme activity, inhibitor, radiometric | 1 µM | remaining activity | 58%
CN(C(=O)c1ccccc1)c1cc(N(C)c2ccc3c(c2)CCc2ccc(C(=O)NCCN4CCOCC4)cc2C3=O)ccc1F | cell-free assay, competition with immobilised ligand | 1 µM | remaining binding | 100%
Cc1nn(CC(F)(F)F)cc1Nc1nccc(NCc2ccc(S(N)(=O)=O)cc2)n1 | enzyme activity, inhibitor, radiometric | 1 µM | remaining activity | 94%
CNCc1ccccc1-c1csc([C@@H](C)Nc2nc(C)nc3cc(OC)c(OC)cc23)c1 | cell-free assay, competition with immobilised ligand | 1 µM | remaining binding | 97%
CC/C(=N\NC(=O)NCc1cccc(O)c1)c1ccc(O)c(C)c1O | enzyme activity, inhibitor | 0.1 µM | inhibition | -2.5%
O=C1NC(=O)c2cc(Nc3ccc(F)cc3)c(Nc3ccc(F)cc3)cc21 | cell-free assay | 0.5 µM | remaining signal | 94%
c1cc(CN2CCOCC2)cc(Nc2nccc(NCCc3cnc[nH]3)n2)c1 | enzyme activity, inhibitor, radiometric | 1 µM | remaining activity | 14%
CNC(=O)Nc1ccc2c(c1)CC[C@@]21OC(=O)N(CC(=O)N(Cc2ccc(F)cc2)[C@@H](C)C(F)(F)F)C1=O | cell-free assay, competition with immobilised ligand | 1 µM | remaining binding | 94%
Cc1nn(CC(F)(F)F)cc1Nc1ncc(C2CC2)c(NCCc2c[nH]cn2)n1 | enzyme activity, inhibitor, radiometric | 1 µM | remaining activity | 73%
CN(c1nccc(-c2cnn3ncccc23)n1)C1CC1 | cell-free assay | 1 µM | remaining signal | 93%
